Our source for the inhibition in vivo, logP and IC50 values is ChEMBL document CHEMBL3792382, “Synthesis of new secretory phospholipase A2-inhibitory indole containing isoxazole derivatives as anti-inflammatory and anticancer agents” (Eur J Med Chem, 2016).

What is called inhibition in vivo is the share of the control response that was lost under treatment. Usually logP stands for the decadic logarithm of the partition coefficient of the neutral form, usually between octanol and water. Low readings indicate lower lipophilicity, high ones higher lipophilicity. What is called IC50 is the concentration needed to halve the response being measured. Read a high IC50 as weaker potency in that assay.

Data set [1] has as its system Rattus norvegicus. The data set can be described thus: Antiinflammatory activity against carrageenan-induced paw edema in Wistar albino rat model at 10 mg/kg, po administered 1 hr prior to carrageenan-challenge measured at 4th hr by plethysmometer. Format: functional. The procedure, abridged: (§1)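 Rats were dosed orally 1 h before subplantar injection of 0.1 ml 1% λ-carrageenan in saline into the left hind paw, with saline in the right paw. Vehicle controls received saline 1 ml/kg p.o.; ursolic acid served as positive control. Paw volume was read by mercury plethysmometer before injection and at 1, 2, 3, 4 and 6 h. Results are % edema inhibition versus vehicle, mean ± SEM, n = 3-6, one-way ANOVA.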

Data set [2] in a line: Partition coefficient, logP of the compound. Format: physicochemical. The note with it: octanol/water.
Data set [3] is described as follows: Antiproliferative activity against human DU145 cells after 48 hrs by MTT assay. Format: functional, cell-based. The note with it: DU-145, 48 h. The procedure, abridged:
(§2)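 Cells were grown in RPMI with 10% FCS, penicillin and streptomycin at 37 °C in humidified CO2. They were exposed to a range of concentrations for 48 h, then given MTT for 2 h at 37 °C. Formazan was dissolved in DMSO and absorbance read at 570 nm (reference 620 nm). IC50 was derived from the readings, with doxorubicin as positive control.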
A general note: Tetrazolium dyes change colour on reduction, which living cells bring about.

Data set [4] can be described thus: Inhibition of human type 2A secretory PLA2 using diheptanoyl thio-PC as substrate after 15 mins by ELISA. An outline of the steps:
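Type IIA sPLA2 from a commercial kit was incubated with inhibitor and diheptanoyl thio-PC substrate for 15 min. DTNB was then added and the thiol released by hydrolysis was read at 415 nm. Control wells held no inhibitor. % inhibition = (A control − A test)/A control × 100, and IC50 was taken from the dose-response; ursolic acid served as positive control.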

The subject of the next data set is MCF7. Description: Antiproliferative activity against human MCF7 cells after 48 hrs by MTT assay. Format: functional, cell-based. The note with it: MCF7, 48 h. An outline of the steps:
as §2

The test system of data set [5] is Rattus norvegicus. Description: Antiinflammatory activity against carrageenan-induced paw edema in Wistar albino rat model at 10 mg/kg, po administered 1 hr prior to carrageenan-challenge measured at 3rd hr by plethysmometer. It counts as functional. An outline of the steps:
as §1
A general note: The carrageenan paw model is a standard test of acute inflammation.

In the case of `Cc1ccc2[nH]cc(CNCc3cc(-c4ccc(F)c(C(F)(F)F)c4)no3)c2c1`, the inhibition in vivo at 10 mg/kg was 76.5% with Rattus norvegicus [1] and 75.7% with Rattus norvegicus [5]. In data set [2], the logP is 4.85. Also, the IC50 in data set [3] stood at 14.2 µM; in data set [4], 10.2 µM; in the data set with MCF7, 10 µM.
In the case of `COc1ccc(-c2cc(CNCc3c[nH]c4ccccc34)on2)cc1`, the logP in data set [2] is 3.5. Moreover, the IC50 in data set [4] amounted to 18.2 µM.
Taken in the same sequence, the figures for `Cc1ccc(-c2cc(CNCc3c[nH]c4ccccc34)on2)cc1` were 3.89 and 22.7 µM.
In data set [2], `Fc1ccc(-c2cc(CNCc3c[nH]c4ccccc34)on2)cc1C(F)(F)F` returned a logP of 4.43. The same molecule gave an IC50 in data set [4] of 21.5 µM.
With `Cc1ccc(-c2cc(CNCc3c[nH]c4ccc(Br)cc34)on2)cc1`, in data set [2], the logP came to 4.67. In data set [4], this molecule yielded an IC50 of 27.3 µM.
For `COc1ccc(-c2cc(CNCc3c[nH]c4ccc(Br)cc34)on2)cc1` the same measures were 4.28 and 32.6 µM.
Turning to `Brc1ccc2[nH]cc(CNCc3cc(-c4ccccc4)no3)c2c1`, the logP in data set [2] came out at 4.23. Further, the IC50 in data set [4] is 32.5 µM.
With `Fc1ccc(-c2cc(CNCc3c[nH]c4ccc(Br)cc34)on2)cc1C(F)(F)F`, in data set [2], the logP was 5.21. The IC50 in data set [4] turned out to be 17.2 µM.
For `c1ccc(-c2cc(CNCc3c[nH]c4ccccc34)on2)cc1` the same measures were 3.44 and 30.6 µM.
As for `O=[N+]([O-])c1ccc(-c2cc(CNCc3c[nH]c4ccccc34)on2)cc1`, in data set [2], the logP stood at 3.4. The same molecule had an IC50 in data set [4] of 25.6 µM.
As for `Cc1ccc(-c2cc(CNCc3c[nH]c4ccc(C)cc34)on2)cc1`, the logP in data set [2] amounted to 4.33. Further, in data set [4], the IC50 turned out to be 21.6 µM.
As for `COc1ccc(-c2cc(CNCc3c[nH]c4ccc(C)cc34)on2)cc1`, in data set [2], the logP was 3.92. Moreover, in data set [4], it took 24.6 µM to reach half-maximal inhibition (IC50).
In the case of `O=[N+]([O-])c1ccc(-c2cc(CNCc3c[nH]c4ccc(Br)cc34)on2)cc1`, the logP in data set [2] was determined as 4.19. In data set [4], this molecule yielded an IC50 of 22.4 µM.
Consider `Cc1ccc2[nH]cc(CNCc3cc(-c4ccccc4)no3)c2c1`, for which the logP in data set [2] is 3.87. For the same molecule, in data set [4], the midpoint of inhibition, the IC50, lay at 27.9 µM.
Regarding `Cc1ccc2[nH]cc(CNCc3cc(-c4ccc([N+](=O)[O-])cc4)no3)c2c1`, in data set [2], the logP came out at 3.83. The molecule also displayed an IC50 in data set [4] of 19.4 µM.
In turn, `COc1cccc2c1C(=O)c1c(O)c3c(c(O)c1C2=O)C[C@@](O)(C(=O)CO)C[C@@H]3O[C@H]1C[C@H](N)[C@H](O)[C@H](C)O1` [DOXORUBICIN] returned an IC50 in data set [3] of 4.75 µM.
As for `C[C@H]1[C@H](C)CC[C@]2(C(=O)O)CC[C@]3(C)C(=CC[C@@H]4[C@@]5(C)CC[C@H](O)C(C)(C)[C@@H]5CC[C@]43C)[C@H]12` [URSOLIC ACID], the inhibition in vivo at 10 mg/kg with Rattus norvegicus [1] amounted to 75.2%; in the data set with Rattus norvegicus [5], 73%. Besides, 12.6 µM corresponded to half-maximal inhibition in data set [4] (IC50).
